High-throughput results (PubChem BioAssay)
STAT3 inh: reduces IL-6 driven STAT3 reporter signal | inhibition, % at 5.5 µM | 190,000 compounds, 0.89% hits | U3A cells, IL-6 STAT3-luciferase reporter, luminescence; host cell line lacks STAT1 | AID 862;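 active = inhibition above the mean inhibition across all screened compounds plus 3 SD, cut at about 44% in these data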
STAT1 activator: activators of IFN-gamma induced STAT1 signaling; 200,000 compounds, 2.6% hits; AID 932; NIH 3T3 STAT1-luciferase reporter, luminescence; 100% = IFN-gamma alone, no compound; activation (% of control), % at 5.5 µM;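 active = activation above the screen-wide mean activation plus 3 SD, cut at about 130% in these data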
HSV replic up: HSV replication enhancement | HSV replication augmentation in cells, fold increase | maximum fold increase | 220,000 compounds, 0.005% hits | AID 1956; in the data active = maximum fold increase above about 1.5; inconclusive = no clear call, values can overlap the other calls; tested in PC3 cells
Cl transport mod: KCC2 (human) Cl- transport modulation. B-score of Tl+ flux slope (higher = more flux/activation; lower = inhibition) at 10 µM. 190,000 compounds, 2.2% hits. AID 1456. KCC2 cells, thallium flux FluoZin-2 fluorescence;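 active = thallium flux slope and its plate-corrected score both differing from the plate sample mean at a set confidence after two filtering rounds, in either direction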;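 note: slope of fluorescence scaled to starting intensity during 10 to 20 s after thallium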
Target sequence (Q9H2X9 whole entry, looked up): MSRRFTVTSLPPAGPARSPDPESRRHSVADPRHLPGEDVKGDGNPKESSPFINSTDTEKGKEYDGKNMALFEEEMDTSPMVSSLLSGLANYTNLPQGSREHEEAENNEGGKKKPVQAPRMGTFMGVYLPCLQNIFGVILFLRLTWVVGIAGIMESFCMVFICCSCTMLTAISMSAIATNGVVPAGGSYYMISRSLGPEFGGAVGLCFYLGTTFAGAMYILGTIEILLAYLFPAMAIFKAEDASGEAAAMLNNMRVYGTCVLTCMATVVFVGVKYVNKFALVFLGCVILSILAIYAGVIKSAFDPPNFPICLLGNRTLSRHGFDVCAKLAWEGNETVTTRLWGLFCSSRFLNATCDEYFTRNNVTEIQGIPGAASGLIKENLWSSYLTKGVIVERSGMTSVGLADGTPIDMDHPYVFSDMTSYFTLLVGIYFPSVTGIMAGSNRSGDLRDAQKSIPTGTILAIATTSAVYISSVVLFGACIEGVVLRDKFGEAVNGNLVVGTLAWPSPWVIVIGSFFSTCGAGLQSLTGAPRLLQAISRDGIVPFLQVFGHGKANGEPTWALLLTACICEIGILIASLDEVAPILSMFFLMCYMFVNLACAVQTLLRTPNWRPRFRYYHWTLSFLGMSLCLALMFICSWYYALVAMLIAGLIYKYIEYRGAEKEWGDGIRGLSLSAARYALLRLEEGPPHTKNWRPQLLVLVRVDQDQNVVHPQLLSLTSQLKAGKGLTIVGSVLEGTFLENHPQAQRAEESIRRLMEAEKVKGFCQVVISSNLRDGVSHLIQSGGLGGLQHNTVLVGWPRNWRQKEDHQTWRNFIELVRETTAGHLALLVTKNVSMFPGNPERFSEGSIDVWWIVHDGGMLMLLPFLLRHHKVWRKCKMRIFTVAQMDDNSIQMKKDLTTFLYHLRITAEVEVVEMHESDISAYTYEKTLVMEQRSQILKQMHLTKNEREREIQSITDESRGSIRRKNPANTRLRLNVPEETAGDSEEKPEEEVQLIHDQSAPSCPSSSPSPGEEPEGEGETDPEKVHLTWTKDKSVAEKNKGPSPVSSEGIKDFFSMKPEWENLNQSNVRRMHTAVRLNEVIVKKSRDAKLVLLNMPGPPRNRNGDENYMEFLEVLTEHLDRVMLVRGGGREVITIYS
STAT1 inh: STAT1 signaling inhibition. inhibition, % at 5.5 µM. 200,000 compounds, 0.35% hits. NIH 3T3 STAT1-luciferase reporter, IFN-gamma, luminescence;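 active = inhibition above a set limit, the mean inhibition across all tested compounds plus 3 SD, cut at about 34% in these data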
STAT3 activator: STAT3 signaling activation. U3A cells, IL-6 STAT3-luciferase reporter, luminescence; 100% = signal with IL-6 EC80 alone. activation (% of control), % at 5.6 µM. 190,000 compounds, 0.91% hits;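 active = activation above the screen-wide mean of compound activation plus 3 SD, cut at about 130% in these data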
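Material: human STAT1-deficient U3A cells with stable STAT3-luciferase reporter / Probe or stimulus: IL-6 stimulus at 33 ng/mL final / Schedule: 1 h compound pre-exposure, 6 h IL-6 stimulation, 37 °C / Technique: luminescence / Read-out basis: percent of IL-6-only median luminescence / Control set: IL-6-only high control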
KCC2 secondary: confirmation of human KCC2 transport modulators; shares compounds with Cl transport mod; HEK293-KCC2, thallium flux, FluoZin2 fluorescence; stronger effect = higher value; normalised thallium flux (F/F0 slope) at 10 µM; 3,700 compounds, 15% hits; AID 1713;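 active = thallium flux slope above the same plate's solvent-only control mean plus 3 SD; inconclusive = the two replicate wells disagree; inactive = no significant difference from solvent-only control wells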
KCC2 bumet counter: bumetanide-insensitive thallium flux in KCC2 cells with ouabain, counter-screen | 3,700 compounds, 49% hits | HEK293-KCC2 + bumetanide/ouabain, thallium flux FluoZin2; stronger effect = higher value | AID 1714 | normalized thallium flux at 10 µM | shares compounds with Cl transport mod;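 active = thallium entry rate above the same plate's blocked-transporter control wells by more than 3 SD; inconclusive = the two repeat wells disagree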;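 note: raw slope of fluorescence over initial fluorescence between 10 and 20 s after thallium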
KCC2 secondary2: confirmation of human KCC2 transport modulators; normalized thallium flux at 10 µM; HEK293-KCC2, thallium flux FluoZin2 fluorescence; actives lie on both sides; F/F0 rise rate, 10–20 s post-thallium; shares compounds with Cl transport mod; 3,700 compounds, 23% hits;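 active = thallium flux slope more than 3 SD above or below the plate's solvent-only control mean, mostly below; inconclusive = the two repeat wells disagreed; inactive = no significant shift from solvent-only controls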
HEK counter1: acts in parental HEK cells, KCC2 counter-screen; shares compounds with Cl transport mod; HEK293 parental cells, thallium flux FluoZin2, ouabain; baseline-ratio fluorescence slope, 10–20 s after thallium; thallium flux rate (normalised fluorescence) at 10 µM; 3,700 compounds, 46% hits; AID 1716;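 active = thallium flux rate significantly above the same plate's solvent-only control wells, beyond their mean plus 3 SD; inconclusive = the two replicate wells gave conflicting results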
KCC2 retest ouab: modulates human KCC2 on retest with ouabain; shares compounds with Cl transport mod; HEK293-KCC2, thallium flux FluoZin2 fluorescence; bidirectional: low = inhibitor, high = activator; raw Tl+ flux slope (below DMSO = inhibition, above = activation) at 10 µM; 3,700 compounds, 48% hits; AID 1717;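 active = thallium flux slope beyond 3 SD from same-plate DMSO control mean in most replicates, usually higher, sometimes lower; inconclusive = repeat tests gave conflicting results; inactive = no significant difference from controls in most replicates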;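 note: slope of initial-normalized fluorescence between seconds 10 and 20 after thallium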
HEK293 Tl flux2: acts in parental HEK cells, second KCC2 counter-screen; 3,700 compounds, 33% hits; shares compounds with Cl transport mod; HEK293 parental, thallium flux FluoZin-2 fluorescence slope; thallium flux slope at 10 µM;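 active = thallium flux slope above the same plate's solvent-control mean plus 3 SD in both duplicate wells; inconclusive = duplicate wells that disagreed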;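 note: run without ouabain in cells lacking the KCC2 cotransporter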
A number is an active result; . = inactive; ? = inconclusive; / = no result given. The list is not random: actives were taken first. Their share in the collection is about 5.5%.

SMILES	STAT3 inh	STAT1 activator	HSV replic up	Cl transport mod	STAT1 inh	STAT3 activator	KCC2 secondary	KCC2 bumet counter	KCC2 secondary2	HEK counter1	KCC2 retest ouab	HEK293 Tl flux2
O=C(NC(=S)N1CCCCCC1)c1ccccc1Cl	.	.	.	23	.	.	0.025	0.054	.	0.024	0.048	0.014
O=C(COc1ncnc2ccccc12)Nc1cc([N+](=O)[O-])ccc1F	/	/	.	.	/	/	/	/	/	/	/	/
COC(=O)c1ccccc1NC(=O)c1cc2sccc2n1C	.	.	.	8.3	.	.	.	.	.	.	.	.
CCSC1=N/C(=C/c2ccsc2)C(=O)N1c1ccccc1	.	.	.	-4.7	.	.	.	.	.	.	.	.
COc1ccccc1/C=N/NC(=O)C(=O)N1CCN(c2ccccc2OC)CC1	.	.	.	.	.	.	/	/	/	/	/	/
CCN(CC)C(=O)c1cc([N+](=O)[O-])cc2c1-c1ccc([N+](=O)[O-])cc1C2=C(C#N)C#N	/	/	.	.	/	/	/	/	/	/	/	/
Cc1cccc(/C=N/n2c(-c3ccco3)n[nH]c2=S)c1	/	/	.	17	/	/	0.012	0.068	.	0.016	0.04	0.011
CC(C)Cn1c(=S)[nH]c2ccccc2c1=O	.	.	.	63.9	.	.	0.00991	0.123	0.0861	0.0861	0.0917	0.0854
CCCCS(=O)(=O)Nc1ccc(C)cn1	.	.	.	.	.	.	/	/	/	/	/	/
O=C(Cc1ccccc1)Nc1ccc(N2CCN(Cc3ccccc3F)CC2)cc1	.	.	.	/	.	.	/	/	/	/	/	/
NC(=O)CNC(=O)[C@@H]1CC2(CC(c3ccc(Cl)cc3)=NO2)CN1C(=O)c1ccccc1 (some centres undefined)	.	.	.	.	.	.	/	/	/	/	/	/
O=C(Nc1nnc(C(F)(F)F)s1)C1COc2ccccc2O1 (centres undefined)	.	.	.	-3.8	.	.	.	.	.	.	.	.
COc1ccc(NC(=S)/N=C(\N)Nc2nc(C)c3ccccc3n2)cc1	/	/	.	-3.6	/	/	.	.	0.026	.	0.017	.
CCN(CC)CCCn1c(=S)[nH]c2ccccc2c1=O	.	.	.	.	.	.	/	/	/	/	/	/
O=C(CCc1ccc(S(=O)(=O)N2CCOCC2)cc1)N1CCN(Cc2ccc3c(c2)OCO3)CC1	.	.	.	.	.	.	/	/	/	/	/	/
CCOC(=O)Cc1ccc(NC(=O)c2ccccc2Br)cc1	.	.	.	.	.	.	/	/	/	/	/	/
COc1ccc(-c2c(C)[nH]n3c(=O)c(Cc4ccccc4)c(C)nc23)cc1OC	.	.	.	.	.	.	/	/	/	/	/	/
O=C(NNc1nc2c(F)cc(F)cc2s1)C1COc2ccccc2O1 (centres undefined)	.	.	.	6	.	.	?	0.036	.	?	0.033	?
O=C(NC(=S)Nc1ccc(Br)cn1)c1cccs1	.	204	.	7.7	.	168	.	0.024	.	0.017	0.033	0.018
O=C(O)c1nn(-c2cccc(Cl)c2)c(=O)cc1O	.	.	.	.	.	.	/	/	/	/	/	/
CCc1ccc(S(=O)(=O)NC(=S)NC2CCCCC2)cc1	.	.	.	32	.	.	0.026	0.071	?	0.05	0.06	0.018
CCN(Cc1cc(=O)[nH]c2ccccc12)C(=O)c1ccc(C)cc1	/	/	.	.	/	/	/	/	/	/	/	/
O=C(CC(c1ccccc1)c1ccccc1)Nc1ccc(Cl)cn1	.	.	.	.	.	.	/	/	/	/	/	/
O=C(Cn1cnc([N+](=O)[O-])n1)NCCO	/	.	/	.	.	/	/	/	/	/	/	/
Clc1ccc2nc(C3CCN(Cc4nnnn4C4CCCCC4)CC3)[nH]c2c1	.	.	.	-4.43	.	.	.	.	.	.	?	.
SMILES	STAT3 inh	STAT1 activator	HSV replic up	Cl transport mod	STAT1 inh	STAT3 activator	KCC2 secondary	KCC2 bumet counter	KCC2 secondary2	HEK counter1	KCC2 retest ouab	HEK293 Tl flux2
O=C(CCCn1c(=O)[nH]c2cc(Cl)ccc2c1=O)NCCCN1CCCC1	.	.	.	.	.	.	/	/	/	/	/	/
O=C(Nc1nnc(SCc2ccc(F)cc2)s1)C1Cc2ccccc2CN1C(=O)c1ccco1 (centres undefined)	.	.	.	-3.3	.	.	.	.	0.025	.	0.017	.
COc1ccc(-n2c(=S)[nH]c3sc(-c4ccccc4)cc3c2=O)c(OC)c1	/	/	.	9.49	/	/	0.0141	0.0268	0.0246	0.02	?	.
CCc1c(O)nc(SCC(=O)Nc2ccccc2)n(-c2ccccc2)c1=O	.	.	.	.	.	.	/	/	/	/	/	/
Cc1cc(C)cc(NC(=O)c2oc3ccccc3c2COc2ccccc2)c1	.	.	.	-4.75	.	.	.	.	.	.	.	.
COC(=O)c1ccc2c(=O)n(-c3ccc(OC)cc3)c(=S)[nH]c2c1	.	.	.	8.17	.	.	.	0.0195	.	0.0119	?	.
O=C(N/N=C1\CCCc2ccccc21)c1cccc(Br)c1	.	.	.	5.9	.	.	?	0.022	.	0.011	?	?
COC(=O)C/C(C)=N/Nc1ccc(S(=O)(=O)N2CCCC2)cc1[N+](=O)[O-]	.	.	.	.	.	.	/	/	/	/	/	/
CC(C)(C)c1cc(-c2n[nH]c(=S)n2-c2ccccc2F)n[nH]1	/	/	/	39	/	/	.	0.047	0.045	0.033	0.042	0.03
O=C(O)CSC1=NC(=Nc2cccc(Cl)c2)C2(CCCCC2)N1c1ccccc1	.	.	.	.	.	.	/	/	/	/	/	/
Cc1ccc(/C=N/n2c(-c3cccc(Cl)c3)n[nH]c2=S)o1	/	/	.	45	/	/	.	0.046	.	0.029	0.04	0.02
Cc1ccc(-c2nc(NC(=O)CSc3nnc4scc(-c5ccccc5)n34)ns2)cc1	/	/	/	.	/	/	/	/	/	/	/	/
